ChEMBL document CHEMBL3861985, “Discovery of N-(1-(3-(4-phenoxyphenyl)-1,2,4-oxadiazol-5-yl)ethyl)acetamides as novel acetyl-CoA carboxylase 2 (ACC2) inhibitors with peroxisome proliferator-activated receptor α/δ (PPARα/δ) dual agonistic activity” (Bioorg Med Chem, 2016)

Experiments:
[1] = biological target: T1, Acetyl-CoA carboxylase 2 (Homo sapiens, UniProt O00763); assay: Inhibition of full length recombinant C-terminal His-tagged human ACC2 expressed in baculovirus infected sf9 cells at 30 uM using acetyl-CoA as substrate after 90 mins by ATP consumption assay relative to N-(4-(4-(4-isopropoxyphenoxy)phenyl)but-3-yn-2-yl)acetamide
In short: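 ATP-consumption assay with His-tagged human ACC2 (50 ng/well), 0.5 mM acetyl-CoA, 0.5 μM ATP and bicarbonate/citrate/Mg2+ in HEPES pH 7.5, run 90 min at 37 °C. Residual ATP was measured. Inhibition at 30 μM is expressed as a percentage of the maximum inhibition reached by the reference ACC inhibitor (set to 100%).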
Target sequence in this assay (O00763 whole entry, looked up): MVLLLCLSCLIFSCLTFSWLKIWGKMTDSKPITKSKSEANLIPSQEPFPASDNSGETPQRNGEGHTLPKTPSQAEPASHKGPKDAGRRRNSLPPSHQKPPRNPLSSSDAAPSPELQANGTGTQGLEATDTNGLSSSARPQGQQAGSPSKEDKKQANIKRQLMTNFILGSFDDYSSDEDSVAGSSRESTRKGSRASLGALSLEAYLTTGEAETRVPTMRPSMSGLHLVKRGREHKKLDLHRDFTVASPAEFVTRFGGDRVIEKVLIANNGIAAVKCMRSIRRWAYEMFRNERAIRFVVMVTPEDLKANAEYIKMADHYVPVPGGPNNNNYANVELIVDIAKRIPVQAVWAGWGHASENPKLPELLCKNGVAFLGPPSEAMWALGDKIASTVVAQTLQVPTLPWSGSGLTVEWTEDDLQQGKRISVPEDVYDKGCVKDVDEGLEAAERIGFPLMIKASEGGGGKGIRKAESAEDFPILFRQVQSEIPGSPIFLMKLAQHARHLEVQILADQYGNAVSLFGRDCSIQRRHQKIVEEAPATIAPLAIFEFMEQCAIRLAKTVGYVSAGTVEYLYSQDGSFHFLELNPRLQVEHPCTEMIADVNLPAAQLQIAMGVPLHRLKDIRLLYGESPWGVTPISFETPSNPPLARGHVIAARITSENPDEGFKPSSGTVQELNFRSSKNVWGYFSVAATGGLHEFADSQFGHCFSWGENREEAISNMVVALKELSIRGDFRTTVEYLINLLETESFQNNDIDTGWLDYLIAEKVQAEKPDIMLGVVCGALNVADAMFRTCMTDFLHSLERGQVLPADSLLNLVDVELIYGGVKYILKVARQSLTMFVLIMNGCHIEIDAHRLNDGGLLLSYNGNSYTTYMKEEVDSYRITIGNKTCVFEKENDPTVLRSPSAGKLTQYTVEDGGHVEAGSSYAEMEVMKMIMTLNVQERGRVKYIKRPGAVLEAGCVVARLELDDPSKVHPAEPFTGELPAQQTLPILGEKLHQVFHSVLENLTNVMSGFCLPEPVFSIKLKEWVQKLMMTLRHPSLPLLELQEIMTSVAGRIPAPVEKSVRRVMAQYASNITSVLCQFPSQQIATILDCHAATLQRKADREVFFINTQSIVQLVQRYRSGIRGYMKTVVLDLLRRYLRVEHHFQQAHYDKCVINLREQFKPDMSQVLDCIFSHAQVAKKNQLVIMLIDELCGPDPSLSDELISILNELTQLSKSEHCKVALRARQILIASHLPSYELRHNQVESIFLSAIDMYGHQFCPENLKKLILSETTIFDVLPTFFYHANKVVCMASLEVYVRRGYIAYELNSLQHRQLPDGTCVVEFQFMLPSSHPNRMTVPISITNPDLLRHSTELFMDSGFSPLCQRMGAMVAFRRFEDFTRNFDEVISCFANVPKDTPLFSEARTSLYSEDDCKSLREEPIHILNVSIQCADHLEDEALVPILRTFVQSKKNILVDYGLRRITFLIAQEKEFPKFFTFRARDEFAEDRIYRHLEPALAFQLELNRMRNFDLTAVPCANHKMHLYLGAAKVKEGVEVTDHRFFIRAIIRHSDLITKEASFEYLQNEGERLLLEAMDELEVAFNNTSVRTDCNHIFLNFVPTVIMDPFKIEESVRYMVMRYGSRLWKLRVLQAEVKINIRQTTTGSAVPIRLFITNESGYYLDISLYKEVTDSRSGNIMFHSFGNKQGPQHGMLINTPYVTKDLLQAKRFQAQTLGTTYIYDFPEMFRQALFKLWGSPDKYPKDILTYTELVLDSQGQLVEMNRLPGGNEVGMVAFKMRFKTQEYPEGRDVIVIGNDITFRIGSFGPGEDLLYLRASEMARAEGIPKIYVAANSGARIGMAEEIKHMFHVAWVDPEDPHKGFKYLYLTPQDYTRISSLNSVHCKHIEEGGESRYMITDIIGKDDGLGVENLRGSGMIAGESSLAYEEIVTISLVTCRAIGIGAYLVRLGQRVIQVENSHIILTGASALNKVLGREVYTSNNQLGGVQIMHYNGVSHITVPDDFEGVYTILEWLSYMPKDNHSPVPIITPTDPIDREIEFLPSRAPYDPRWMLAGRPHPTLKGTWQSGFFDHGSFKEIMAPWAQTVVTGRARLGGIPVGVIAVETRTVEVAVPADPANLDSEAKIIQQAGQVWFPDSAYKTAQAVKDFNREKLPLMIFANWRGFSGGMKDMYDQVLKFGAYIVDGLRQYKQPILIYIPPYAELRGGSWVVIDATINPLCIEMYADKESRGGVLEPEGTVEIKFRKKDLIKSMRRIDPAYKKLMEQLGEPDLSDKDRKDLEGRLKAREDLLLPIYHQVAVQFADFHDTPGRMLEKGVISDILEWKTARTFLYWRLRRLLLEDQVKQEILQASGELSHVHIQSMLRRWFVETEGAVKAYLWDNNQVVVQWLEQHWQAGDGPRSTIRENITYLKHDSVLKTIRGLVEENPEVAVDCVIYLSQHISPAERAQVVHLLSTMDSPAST

[2] = biological target: T1, Acetyl-CoA carboxylase 2; assay: Inhibition of full length recombinant C-terminal His-tagged human ACC2 expressed in baculovirus infected sf9 cells using acetyl-CoA as substrate after 90 mins by ATP consumption assay
In short: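 Recombinant C-terminal His-tagged human ACC2 (50 ng/well) was run in 30 mM HEPES pH 7.5 with 18 mM NaHCO3, 1.0 mg/mL BSA, 0.5 μM ATP, 1 mM DTT, 4 mM MgCl2, 2 mM sodium citrate, 0.5 mM acetyl-CoA and 1% DMSO. Inhibitor ranged 0–100 μM. Enzyme addition started the reaction, then 90 min at 37 °C. Residual ATP was read by luminescence. Triplicates; IC50 from dose–response curves.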
Target sequence in this assay (O00763 whole entry): as the sequence (O00763 whole entry, looked up) above

[3] = biological target: T2, Peroxisome proliferator-activated receptor alpha (Homo sapiens, UniProt Q07869); assay: Agonist activity at GAL4-tagged human PPARalpha ligand binding domain chimeric receptor expressed in HEK293 cells after 24 hrs by luciferase reporter gene assay; assay type: cell-based
T2 sequence (Q07869 whole entry): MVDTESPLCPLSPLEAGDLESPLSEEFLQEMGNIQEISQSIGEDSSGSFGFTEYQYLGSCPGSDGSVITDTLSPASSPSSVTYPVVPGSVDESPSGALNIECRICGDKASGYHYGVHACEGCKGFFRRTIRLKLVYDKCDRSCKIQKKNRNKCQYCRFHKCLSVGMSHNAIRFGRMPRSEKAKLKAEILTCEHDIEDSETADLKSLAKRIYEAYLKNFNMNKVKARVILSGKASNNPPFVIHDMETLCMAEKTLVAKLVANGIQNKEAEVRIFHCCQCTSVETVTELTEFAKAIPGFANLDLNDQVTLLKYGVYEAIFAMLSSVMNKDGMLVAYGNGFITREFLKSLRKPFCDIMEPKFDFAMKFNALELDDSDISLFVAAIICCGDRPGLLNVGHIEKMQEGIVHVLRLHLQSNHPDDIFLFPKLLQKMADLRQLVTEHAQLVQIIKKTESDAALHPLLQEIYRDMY
In short: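 HEK293 cells seeded at 20% confluence the day before. They were co-transfected by calcium phosphate with a CMX-GAL4N-hPPARα, γ or δ LBD plasmid (30 ng), TK-MH100x4-Luc reporter (100 ng) and CMX-β-galactosidase (10 ng). After 24 h, compound was added for 24 h (final 0.5% DMSO). Luciferase was read and normalized to β-galactosidase (2-nitrophenyl-β-D-galactopyranoside, A405). Triplicates; EC50 taken from dose–response curves.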

[4] = biological target: T3, Peroxisome proliferator-activated receptor delta (Homo sapiens, UniProt Q03181); assay: Agonist activity at GAL4-tagged human PPARdelta ligand binding domain chimeric receptor expressed in HEK293 cells after 24 hrs by luciferase reporter gene assay; assay type: cell-based
T3 sequence (Q03181 whole entry): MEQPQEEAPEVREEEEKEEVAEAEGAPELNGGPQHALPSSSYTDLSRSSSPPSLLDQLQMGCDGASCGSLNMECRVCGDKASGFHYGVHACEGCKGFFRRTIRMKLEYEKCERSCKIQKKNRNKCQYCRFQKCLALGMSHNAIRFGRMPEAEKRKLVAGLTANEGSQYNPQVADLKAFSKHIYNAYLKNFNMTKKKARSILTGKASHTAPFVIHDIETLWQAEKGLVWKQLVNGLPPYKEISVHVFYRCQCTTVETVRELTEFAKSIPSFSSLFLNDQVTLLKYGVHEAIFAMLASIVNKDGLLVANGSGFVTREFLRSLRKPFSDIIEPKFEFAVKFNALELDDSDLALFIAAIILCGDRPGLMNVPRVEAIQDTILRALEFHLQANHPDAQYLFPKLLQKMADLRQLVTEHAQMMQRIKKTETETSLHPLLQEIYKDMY

[5] = biological target: T4, Peroxisome proliferator-activated receptor alpha (Homo sapiens) (UniProt Q07869); assay: Agonist activity at GAL4-tagged human PPARalpha ligand binding domain chimeric receptor expressed in HEK293 cells after 24 hrs by luciferase reporter gene assay relative to GW7647; assay type: cell-based
T4 sequence (whole entry): T2 sequence (Q07869 whole entry)

[6] = biological target: T5, Peroxisome proliferator-activated receptor delta (Homo sapiens) (UniProt Q03181); assay: Agonist activity at GAL4-tagged human PPARdelta ligand binding domain chimeric receptor expressed in HEK293 cells after 24 hrs by luciferase reporter gene assay relative to GW501516; assay type: cell-based
T5 sequence (whole entry): T3 sequence (Q03181 whole entry)

| Compound | Imax [1] [%] | IC50 [2] [nM] | EC50 [3] [nM] | EC50 [4] [nM] | Emax [5] [%] | Emax [6] [%] |
| --- | --- | --- | --- | --- | --- | --- |
| CCOc1ccc(Oc2ccc(-c3noc(C(C)NC(C)=O)n3)cc2)cc1 (configuration not stated) | 35 | 420 | 330 | 370 |  |  |
| COc1ccc(Oc2ccc(-c3noc(C(C)NC(C)=O)n3)cc2)cc1 (configuration not stated) | 17 |  | 210 | 390 |  |  |
| CC(=O)NC(C)c1nc(-c2ccc(Oc3ccc(O)cc3)cc2)no1 (configuration not stated) | 24 |  | 1000 | 1000 | 13 to 33 | 2 to 9 |
| CC(=O)N[C@H](C)c1nc(-c2ccc(Oc3ccccc3)cc2)no1 | 37 |  |  |  |  |  |
| CC(=O)NC(C)c1nc(-c2ccc(Oc3ccccc3)cc2)no1 (racemic) | 45 | 290 | 320 | 320 |  |  |
| CC(=O)N[C@H](C)c1nc(-c2ccc(Oc3ccc(Oc4ccccc4)cc3)cc2)no1 | 67 | 7500 |  |  |  |  |
| CC(=O)NCc1nc(-c2ccc(Oc3ccc(O)cc3)cc2)no1 | 3 |  |  |  |  |  |
| CC(=O)NCc1nc(-c2ccc(Oc3ccc(OC(C)C)cc3)cc2)no1 | 83 | 1100 |  |  |  |  |
| CCCOc1ccc(Oc2ccc(-c3noc(C(C)NC(C)=O)n3)cc2)cc1 (configuration not stated) | 88 | 610 |  |  |  |  |

The next lines start with the values.

| Imax [1] [%] | IC50 [2] [nM] | EC50 [3] [nM] | EC50 [4] [nM] | Emax [5] [%] | Emax [6] [%] | Compound |
| --- | --- | --- | --- | --- | --- | --- |
| 76 | 48 |  |  |  |  | CC(=O)NC(C)c1nc(-c2ccc(Oc3ccc(Oc4ccccc4)cc3)cc2)no1 (racemic) |
| 65 | 220 | 150 | 290 |  |  | CC(=O)N[C@@H](C)c1nc(-c2ccc(Oc3ccccc3)cc2)no1 |
| 86 | 16 |  |  |  |  | CC(=O)N[C@@H](C)c1nc(-c2ccc(Oc3ccc(Oc4ccccc4)cc3)cc2)no1 |
| 74 | 100 |  |  |  |  | CC(=O)NC(C)c1nc(-c2ccc(Oc3ccc(OC(C)C)cc3)cc2)no1 (configuration not stated) |
| 93 | 260 |  |  |  |  | CCCCCCOc1ccc(Oc2ccc(-c3noc(C(C)NC(C)=O)n3)cc2)cc1 (configuration not stated) |
|  | 11 |  |  |  |  | CC(=O)NC(C)C#Cc1ccc(Oc2ccc(OC(C)C)cc2)cc1 (configuration not stated) |
